Entries after “also recorded” stand apart in the source; their conditions may differ.
Tests used:
SW480^cld1 cells [1] = test: Cell viability; assay type: cell-based, human
Outline: (§1)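 Claudin-1-overexpressing SW480cld1 and SW620 cells grown in RPMI with 10% FBS and exposed for 72 hours to a range of test compound concentrations. Viability measured by PrestoBlue reagent. EC50 calculated from the concentration–viability data.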

SW620 cells [2] = test: Cell viability; assay type: cell-based, human
Outline: as §1

HCT116 cells [3] = test: Cell viability; assay type: cell-based, human; conditions: 25 & 50μM
Outline: (§2)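 Cells maintained in RPMI plus 10% FBS. Viability read with PrestoBlue reagent per kit protocol after 72 h exposure to test compound.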

SW480^cld2 cells = test: Cell viability; assay type: cell-based, human; conditions: 25 & 50μM
Outline: as §2

SW480 cells = test: Cell viability; assay type: cell-based, human; conditions: even at 25μM
SW480^cld1 cells [4] = test: Anoikis-induced apoptosis assay; assay type: cell-based
Outline: (§3)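 Anoikis induced by plating cells on poly-HEMA-coated culture plates. Apoptosis quantified with a cell death detection ELISA. Parental lines were cultured in RPMI with 10% FBS. Claudin-1-overexpressing SW480 and claudin-1-knockdown SW620 derivatives were used.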

SW620 cells [5] = test: Anoikis-induced apoptosis assay; assay type: cell-based
HCT116 cells [6] = test: Anoikis-induced apoptosis assay; assay type: cell-based, human; conditions: claudin-1 deficient HCT116
SW620^1C cells = test: Anoikis-induced apoptosis assay; assay type: cell-based, human; conditions: claudin-1 knockdown SW620^1C
Outline: as §3

SW620 cells [7] = test: Transwell matrigel invasion assay; assay type: cell-based, human; conditions: I-6; claudin-1 overexpressed SW620
SW480^cld1 cells [8] = test: Transwell matrigel invasion assay; assay type: cell-based, human; conditions: I-6; claudin-1 overexpressed SW480^cld1
HCT116 cells [9] = test: Transwell matrigel invasion assay; assay type: cell-based, human; conditions: I-6; claudin-1 deficient HCT116
[10] = test system: SW480^cld1 xenograft tumor; test: Subcutaneous xenograft tumor study; assay type: in vivo, athymic nude mice
Outline: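 Cells implanted subcutaneously in athymic nude mice, n = 5 per group, vehicle controls. For SW480cld1 with I-6, once-weekly dosing started 10 days after implantation, once tumors were palpable, for two weeks. Caliper volume over time, formula […]. Ki67 and cleaved PARP by IHC. Behavior and body weight monitored.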

[11] = test system: colon tumoroids from APC^min/+ / claudin-1 mice; test: Tumoroid culture apoptosis; assay type: cell-based
Outline: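 Colon tumors from APCmin/+/claudin-1 mice washed in ice-cold PBS and digested with collagenase-containing buffer. Single cells pelleted at 200 x g for 3 min, embedded in Matrigel and plated as tumoroids. Tumoroids exposed to test compound alone or with 5 μM 5-FU, then scored for apoptosis.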

[12] = Plasma pharmacokinetics in mice; assay type: in vivo
Outline: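 I-6 given as a single 1 mg/kg intravenous dose to C57BL6 mice (n=5), with serial blood sampling. PDS-0330 given at 5 mg/kg by oral gavage or IP, with ~100 μl blood drawn from the maxillary vein at 5, 15, 30 min and 1, 2, 4, 6, 8, 24 h. Plasma levels in ng/ml; non-compartmental parameters.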

[13] = Tissue bio-distribution in mice; assay type: in vivo; conditions: both, mouse, liver, po, 5 mg/kg
[14] = Metabolic stability, phase I; assay type: in vitro ADME, human; conditions: HLM, phase I metabolism, 60 min
Outline: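 Phase I stability in human liver microsomes (20 mg/ml stock), 100 mM potassium phosphate pH 7.4, 10 mM MgCl2, 2 mM NADPH. Mix pre-incubated 10 min at 37 °C. Output is percent parent remaining per time point. Elimination rate constant taken from first-order plot of ln area ratio versus time.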

[15] = biological target: T1, claudin-1/Src association (Homo sapiens, UniProt O95832); test: Proximity ligation assay; assay type: cell-based
T1 sequence (O95832 1-211): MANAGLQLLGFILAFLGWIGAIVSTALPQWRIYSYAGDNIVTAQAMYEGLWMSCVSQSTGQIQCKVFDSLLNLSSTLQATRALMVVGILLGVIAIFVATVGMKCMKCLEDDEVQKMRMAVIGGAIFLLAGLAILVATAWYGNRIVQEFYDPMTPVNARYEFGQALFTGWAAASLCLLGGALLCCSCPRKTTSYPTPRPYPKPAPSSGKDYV

[16] = test system: pSrc, pAkt, Bcl2, Bcl-xL, survivin, cleaved PARP in SW620 and SW480^cld1 cells; test: Immunoblotting of signaling and apoptosis markers; assay type: cell-based, human; conditions: I-6, SW480^cld1 cells
Outline: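 Treated cells (vehicle or 12.5 and 25 μM) lysed. 10–30 μg protein per lane resolved by SDS-PAGE and immunoblotted, with enhanced chemiluminescence detection on film. Antibodies included p-Src (Tyr416), pAkt and total Akt, with GAPDH or β-actin as loading reference.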

[17] = I-6 1mg/kg intravenous, mice, plasma, 1 mg/kg
[18] = both, C57BL6, mouse, plasma, iv, 1 mg/kg

SMILES: COc1cc2ccccc2cc1C(=O)NC(=S)Nc1ccc(-c2nc3ccccc3[nH]2)cc1 [I-6, N-((4-(1H-benzo[d]imidazol-2-yl)phenyl)carbamothioyl)-3-methoxy-2-naphthamide]
- cell viability (SW480^cld1 cells [1]; 25 & 50μM, P<0.001): significantly decreases cell viability
- EC50 (SW480^cld1 cells [1]; Homo sapiens, 72 h, read-out: EC50, cell viability): 28.4 µM
- effect with 5-FU on cell growth (SW480^cld1 cells [1]; I-6 0.625μM-20μM with 5-FU 5μM): synergistic effect
- cell viability (SW620 cells [2]; 25 & 50μM, P<0.001): significantly decreases cell viability
- EC50 (SW620 cells [2]; Homo sapiens, SW-620, 72 h, read-out: EC50, cell viability): 24.8 µM
- cell viability (HCT116 cells [3]): no significant impact
- cell viability (SW480^cld2 cells): no significant impact
- impact on SW480 cells (SW480 cells): no significant impact
- resistance to anoikis (SW480^cld1 cells [4]; claudin-1 overexpressed SW480^cld1): dramatically inhibits anoikis resistance; also recorded: inhibition of resistance to anoikis
- effect with 5-FU on anoikis resistance (SW480^cld1 cells [4]; co-treatment with 5-FU): synergistic effect
- resistance to anoikis (SW620 cells [5]; claudin-1 overexpressed SW620): inhibition of resistance to anoikis
- effect with 5-FU on anoikis resistance (SW620 cells [5]; co-treatment with 5-FU): synergistic effect
- resistance to anoikis (HCT116 cells [6]): no effect
- resistance to anoikis (SW620^1C cells): no effect
- invasion (SW620 cells [7]): suppresses invasion
- invasion (SW480^cld1 cells [8]): suppresses invasion
- invasion (HCT116 cells [9]): no effect
- Ki67 expression in tumors (IHC) ([10]; I-6 10 mg/kg): significantly inhibited
- cleaved PARP in tumors (IHC) ([10]; I-6 10 mg/kg): significantly increased
- tumor volume and weight at necropsy ([10]; I-6 10 mg/kg once/week, vs vehicle): significantly reduced
- effect with 5-FU on development of xenograft tumor ([10]; co-treatment with 5-FU, nude mice): synergistic effect
- mouse behavior or weight ([10]; during I-6 / 5-FU xenograft studies): no obvious changes
- effect with 5-FU on induction of apoptosis in tumoroids ([11]; I-6 25μM with 5-FU 5μM): synergistic effect
- rate of apoptosis in tumoroids ([11]; I-6 25μM, 48 hours): significantly increased
- time up to which detectable in plasma ([12]; I-6 1mg/kg intravenous, mice): up to 24 h
- AUC0- ∞ [12, 17]: 1207.1 ± 35.6 ng·h/mL
- C0 [12, 17]: 798.3 ± 277.2 ng/mL
- time of plasma peak concentration ([12]; I-6 oral 5mg/kg, mice): 2 h
- AUC(0-t) [12, 18]: 1140 ± 59.6 ng·h/mL
- MRT [12, 18]: 5.6 ± 1.2 h
- half-life [12, 18]: 7 ± 1.6 h
- AUC(0-inf) ([12]; both, C57BL6, mouse, plasma, iv, 1 mg/kg, AUC0- ∞, I-6 1mg/kg intravenous, mice): 1140 ng·h/mL
- C0 ([12]; both, C57BL6, mouse, plasma, iv, 1 mg/kg, C0, I-6 1mg/kg intravenous, mice): 798 ng/mL
- Vd ([12]; both, C57BL6, mouse, plasma, iv, 1 mg/kg, Vd, I-6 1mg/kg intravenous, mice): 8.4 ± 2.1 L/kg
- Vd ([12]; both, C57BL6, mouse, plasma, iv, 1 mg/kg, Vss, I-6 1mg/kg intravenous, mice): 4.7 ± 1.1 L/kg
- Cmax ([12]; both, mouse, plasma, po, 5 mg/kg): 2.8 ng/mL
- concentration at 24 h [13]: 65 ng/g
- drug remaining after 60 min [14]: 49%
- association of claudin-1 with Src [15]: significantly interferes
- Src phosphorylation [16]: significantly interferes

— article PMC10824272 (Biomedicine & pharmacotherapy = Biomedecine & …, 2023)
